Compound activity from PubChem BioAssay.
APJ ag: agonists of human APJ apelin receptor | P35414 | 0.11% of 330,000 active | CHO-K1 APJ PathHunter beta-arrestin, luminescence; 0% DMSO wells, 100% apelin | activation, % at 20 µM | AID 2520;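 active = activation more than six SD over the plate average, tested at 20 µM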
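Material: CHO-K1 APJ beta-arrestin complementation cell line; Input: cell density 1000 per well; Incubation: compound stimulation 90 min at 25 °C, detection 60 min; Signal: luminescence from split beta-galactosidase complementation, Galacton Star/Emerald II substrate; Controls: DMSO-only wells as negative, 10 nM Apelin-13 as positive control.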
APJ antagonist: APJ receptor antagonism. inhibition, % at 20 µM. P35414. AID 2521. 0.32% of 330,000 active. CHO-K1 APJ beta-arrestin complementation, luminescence;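 active = inhibition above about 40% at 20 µM, limit read from the data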;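 note: cells challenged with 10 nM apelin-13 agonist together with compound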
TAG inh: triacylglycerol accumulation inhibition; 0.66% of 230,000 active; inhibition, % at 12.5 µM; AID 651582; H9c2 cells, Nile Red lipid (TAG) fluorescence; cells loaded with 200 µM oleic acid;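 active = pattern-corrected inhibition of lipid staining of at least 50% with the nuclear-stain viability signal not falling by more than 50%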
CXCR6 inh: CXCR6 (human) receptor inhibition; inhibition, % at 20 µM; CHO-K1 PathHunter CXCR6 beta-arrestin, luminescence; O00574; 0.36% of 360,000 active; in the data active = inhibition above about 34%, passing the limit was not always enough;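 note: antagonist mode with CXCL16 agonist at 10 nM final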
Target sequence (O00574 whole entry, looked up): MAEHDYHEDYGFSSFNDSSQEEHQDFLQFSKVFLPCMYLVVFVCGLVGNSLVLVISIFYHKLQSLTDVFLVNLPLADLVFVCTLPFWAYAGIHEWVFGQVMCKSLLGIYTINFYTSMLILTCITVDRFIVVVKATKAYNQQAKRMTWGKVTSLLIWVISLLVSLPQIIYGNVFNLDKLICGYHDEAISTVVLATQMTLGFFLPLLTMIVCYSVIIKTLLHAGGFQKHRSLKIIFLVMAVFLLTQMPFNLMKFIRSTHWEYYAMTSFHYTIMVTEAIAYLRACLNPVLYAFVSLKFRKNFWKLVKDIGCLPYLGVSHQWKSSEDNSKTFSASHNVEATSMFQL
CCR6 antagonist: blocks CCL20-driven beta-arrestin recruitment at human CCR6; P51684; CHO-K1 CCR6 PathHunter beta-arrestin, luminescence, CCL20-stimulated; inhibition, % at 20 µM; 0.49% of 340,000 active; AID 493098;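 active = compounds whose inhibition of the agonist-driven luminescence signal at 20 µM reaches about 50%, limit read from the data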;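 note: cells stimulated with CCL20 at 14 nM final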
Target sequence (P51684 whole entry, looked up): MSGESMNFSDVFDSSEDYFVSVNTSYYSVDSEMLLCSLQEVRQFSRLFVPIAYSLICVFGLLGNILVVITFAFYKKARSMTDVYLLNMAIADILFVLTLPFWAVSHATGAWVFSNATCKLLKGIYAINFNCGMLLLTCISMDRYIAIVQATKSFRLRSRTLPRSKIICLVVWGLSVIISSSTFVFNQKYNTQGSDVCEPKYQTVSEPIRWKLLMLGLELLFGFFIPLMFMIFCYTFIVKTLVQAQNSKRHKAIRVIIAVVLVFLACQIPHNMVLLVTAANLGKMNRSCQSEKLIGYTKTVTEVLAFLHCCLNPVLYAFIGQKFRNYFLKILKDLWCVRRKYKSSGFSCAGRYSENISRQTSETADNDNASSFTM
EBI2 antag: antagonists of human EBI2 receptor; P32249; EBI2 beta-arrestin recruitment, luminescence, 7a,25-OHC stimulated; inhibition, % at 5 µM; 0.81% of 360,000 active; in the data active = inhibition above about 38%;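 note: enzyme fragment complementation signal reports receptor beta-arrestin coupling in cells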
EBI2 antag conf: confirmation of human EBI2 receptor antagonists; inhibition, % at 5 µM; 29% of 2,400 active; shares compounds with EBI2 antag; AID 651997; EBI2 beta-arrestin luminescence, 7a,25-OHC antagonism;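 active = inhibition of at least 50%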
EBI2 agonist: EBI2 agonism counter-screen. shares compounds with EBI2 antag. EBI2-expressing cells, agonist mode, luminescence, 60 min; 0% vehicle, 100% 7α,25-dihydroxycholesterol control. activation, % at 5 µM. 2,400 tested, under 10 active;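 active = activation of at least 50%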
bGal counter: beta-galactosidase inhibition counter-screen; shares compounds with EBI2 antag; purified beta-galactosidase, luminescent Galacton Star, 15 min; inhibition, % at 5 µM; 1% of 2,400 active; AID 652176;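 active = replicate-average signal at least 3 plate SD below neutral wells, shown as high inhibition, flagging enzyme-inhibiting false positives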;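 note: higher means stronger loss of beta-gal luminescence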
Numbers stand for hits; i = inactive; nt = not tested or not shown. A selection: hits, their analogues and other compounds. The true share with any hit is near 1.9%.

SMILES | APJ ag | APJ antagonist | TAG inh | CXCR6 inh | CCR6 antagonist | EBI2 antag | EBI2 antag conf | EBI2 agonist | bGal counter
COc1ccc(-n2nc3c(N4CCC(C(=O)NCCc5ccccc5C)CC4)nnc(C)c3c2C)cc1 | i | i | nt | i | i | i | nt | nt | nt
COc1ccc(NC(=O)c2cc3ccccc3cc2OC)cc1 | i | i | nt | i | i | 65.2 | i | i | i
COC(=O)c1cc(NC(=O)CSc2nnc(N)s2)ccc1Cl | i | i | i | i | i | i | nt | nt | nt
O=C(Nc1ccccc1)N1CCC(c2nc(-c3ccc(S(=O)(=O)N4CCOCC4)cc3)no2)CC1 | i | i | nt | i | i | 44.7 | i | i | i
COc1ccc(-c2cnc(N)nc2-c2ccc(OC)cc2O)cc1 | i | i | i | i | i | 81.2 | i | i | i
O=C(COc1ccc([N+](=O)[O-])cc1)N1CCN(c2nnc(-c3ccccc3)c3ccccc23)CC1 | i | i | i | i | i | 68.1 | i | i | i
CC(=O)OC[C@H]1O[C@@H](Oc2cc3ccc(=O)oc3cc2OC(C)=O)[C@H](OC(C)=O)[C@@H](OC(C)=O)[C@@H]1OC(C)=O | nt | nt | i | i | i | i | nt | nt | nt
CC(C)[C@@H]1Cc2[nH]n(C)c(=O)c2[C@H](c2ccc(F)cc2)O1 | nt | nt | nt | i | nt | i | nt | nt | nt
COc1ccc2sc(-c3ccccc3OC)c(-c3ccc(OCCN4CCOCC4)cc3)c2c1 | nt | nt | i | i | i | i | nt | nt | nt
COc1ccc(N2CCN(C(=O)c3cc(=O)c4cc(C)ccc4o3)CC2)cc1 | i | i | nt | i | i | 92.1 | 81.7 | i | i
O=C(c1ccc2ncsc2c1)N1CCN(c2ccccc2Cl)CC1 | i | i | i | i | i | 73.9 | 53.9 | i | i
CC(C)CCNC(=O)/C=C/c1ccc(Br)cc1 | i | i | nt | i | i | 47.4 | i | i | i
COc1cccc(N2CCN(C(=O)c3cc(-c4ccc(F)cc4)[nH]c3C)CC2)c1 | i | i | nt | i | i | 88.6 | 69.0 | i | i
Nc1ccccc1N=Cc1ccc(-c2cccc(Cl)c2)o1 | i | i | i | i | i | 42 | i | i | i
Cc1[nH]c(-c2ccc(F)cc2)cc1C(=O)N1CCN(c2ccccc2)CC1 | i | i | nt | i | i | 86.0 | 63.0 | i | i
CCOc1ccc(NC(=O)c2cc3ccccc3cc2OC)cc1 | i | i | i | i | i | 54.3 | i | i | i
CCN1CCN(C(=O)c2cc3c(s2)-c2c(C)cccc2OC3)CC1 | i | i | nt | i | i | 91 | 78 | i | i
C[C@@H]1CN([C@H](C)CO)S(=O)(=O)c2ccc(C#Cc3ccccc3F)cc2O[C@@H]1CN(C)C(=O)Cc1ccccc1 | nt | nt | i | i | nt | 72.2 | 79.3 | i | i
CCc1ccc(NC(=O)CSc2nc3nc(C)cc(C)n3n2)cc1 | i | i | nt | i | i | i | nt | nt | nt
Cc1c(C(=O)N2CCN(c3ccccn3)CC2)oc2ccccc12 | i | i | nt | i | i | 35.8 | i | i | i
COc1ccc(-n2cc(-c3ccccc3)[nH]c2=S)cc1 | i | i | nt | i | i | 73.9 | i | i | i
COc1ccc(/C=N/NC(=O)CSc2nnc(CCCc3ccc(OC)c(C)c3)o2)cc1 | i | i | i | i | i | 47.3 | i | i | i
COc1ccc(OC)c(S(=O)(=O)NC2CC(=O)N(c3ccc(C)c(C)c3)C2)c1 (centres undefined) | i | i | i | i | i | i | nt | nt | nt
CCOC(=O)C[C@H]1c2ccc(C(F)(F)F)cc2S(=O)(=O)N1c1cccc(OC)c1 | i | i | i | i | i | i | nt | nt | nt
CC(C)(C)OC(=O)N[C@@H](Cc1ccccc1)c1nnc(SCC(N)=O)o1 | i | i | i | i | i | i | nt | nt | nt
SMILES | APJ ag | APJ antagonist | TAG inh | CXCR6 inh | CCR6 antagonist | EBI2 antag | EBI2 antag conf | EBI2 agonist | bGal counter
COc1ccc(-c2nc(N)ncc2-c2ccccc2)c(O)c1 | i | i | nt | i | i | 60.6 | i | i | i
O=C(NNc1ccc(C2CCCCC2)cc1)C(O)(c1ccccc1)c1cccs1 (centres undefined) | i | i | nt | i | i | 40.8 | i | i | i
COc1cccc(Oc2nc(-c3ccncc3)nc3ccccc23)c1 | i | i | i | i | i | 44 | i | i | i
CCOC(=O)N1CCN(C(=O)c2cc3c(s2)-c2c(C)cccc2OC3)CC1 | i | i | nt | i | i | 91 | 87 | i | i
O=C1/C(=C/c2cccs2)SC(=S)N1c1cccc(O)c1 | i | i | i | i | i | i | nt | nt | nt
COc1ccc(N2CCN(C(=O)c3cc(=O)c4cc(C)c(C)cc4o3)CC2)cc1 | i | i | nt | i | i | 91.8 | 87.3 | i | i
CC(C)NC(=O)N(C)C[C@@H]1OCc2cn(nn2)CCCC(=O)N([C@H](C)CO)C[C@H]1C | nt | nt | i | i | nt | i | nt | nt | nt
CCOC(=O)[C@]12CCC=C1N(Cc1ccccc1)C(=O)[C@H](CC(=O)NCc1ccc(OC)c(OC)c1)C2 | nt | nt | nt | i | nt | i | nt | nt | nt
CCN(CC)c1ccc(/C=C2/C(=O)N(c3ccc([N+](=O)[O-])cc3)N=C2N2CCOCC2)cc1 | i | i | nt | nt | nt | nt | nt | nt | nt
Cc1cccc(Nc2nc(N)nc(-c3oc4ccccc4c3C)n2)c1 | i | i | i | i | i | i | nt | nt | nt
O=C(NCc1ccc(F)cc1)C1CCN(S(=O)(=O)c2ccc(Br)s2)CC1 | i | i | nt | i | i | 51.9 | i | i | i
O=C1C=C(c2cc3ccccc3s2)C[C@@H](c2ccc(Cl)cc2)C1 | i | i | i | i | i | i | nt | nt | nt
COc1ccc(NC(=O)c2ccc(C(=O)c3cc(OC)ccc3OC)cc2)cc1 | i | i | nt | i | i | 48.1 | i | i | i
CC(C)(C)c1ccc(C(=O)Nc2ccc(O)c3c(=O)cc(-c4ccccc4Cl)oc23)cc1 | i | i | nt | i | i | i | nt | nt | nt
Cc1cccc(N2CCN(C(=O)c3ccncc3)CC2)c1C | i | i | i | i | i | i | nt | nt | nt
O=C(Nc1ccc(OC(F)F)cc1)c1ccccn1 | i | i | i | i | i | i | nt | nt | nt
COc1c(C=O)c2c(c(OC)c1OC)-c1ccc(OC)c(=O)cc1C(NC(C)=O)CC2 (centres undefined) | nt | nt | i | i | i | i | nt | nt | nt
O=C(CN(Cc1ccc(Br)cc1)S(=O)(=O)c1ccccc1)NCc1cccnc1 | i | i | i | i | i | i | nt | nt | nt
CC(=O)N1CCOc2ccc(S(=O)(=O)N3CCC(C(=O)NCc4ccc(Cl)cc4)CC3)cc21 | nt | nt | i | i | nt | 89.7 | 80.1 | i | i
O=C(/C=C/c1cccc([N+](=O)[O-])c1)N1CCN(Cc2ccc3c(c2)OCO3)CC1 | i | i | i | i | i | 49.6 | i | i | i
Cc1cccc(C(=O)N2CCC(c3nc(-c4ccc(S(=O)(=O)N5CCOCC5)cc4)no3)CC2)c1 | i | i | nt | i | i | 78.6 | 53.7 | i | i
CC(C)C(N)c1csc(Nc2ccc(C(=O)c3ccccc3)cc2)n1 (centres undefined) | nt | nt | i | i | nt | i | nt | nt | nt
COc1ccc(N(CC(=O)NCCSc2ccccc2)S(=O)(=O)c2ccccc2)c(OC)c1 | i | i | i | i | i | 44.6 | i | i | i
